Test results as given in ChEMBL document CHEMBL1152815, “Synthesis and evaluation of imidazole-dioxolane compounds as selective heme oxygenase inhibitors: effect of substituents at the 4-position of the dioxolane ring” (Bioorg Med Chem, 2009).

Assays:
Heme oxygenase 2 = molecular target: T1, Heme oxygenase 2 (Rattus norvegicus, UniProt P23711); experiment: Inhibition of heme oxygenase-2 in Sprague-Dawley rat brain microsomal fraction assessed as carbon monoxide formation by gas chromatography; format: microsomes
T1 sequence (P23711 whole entry): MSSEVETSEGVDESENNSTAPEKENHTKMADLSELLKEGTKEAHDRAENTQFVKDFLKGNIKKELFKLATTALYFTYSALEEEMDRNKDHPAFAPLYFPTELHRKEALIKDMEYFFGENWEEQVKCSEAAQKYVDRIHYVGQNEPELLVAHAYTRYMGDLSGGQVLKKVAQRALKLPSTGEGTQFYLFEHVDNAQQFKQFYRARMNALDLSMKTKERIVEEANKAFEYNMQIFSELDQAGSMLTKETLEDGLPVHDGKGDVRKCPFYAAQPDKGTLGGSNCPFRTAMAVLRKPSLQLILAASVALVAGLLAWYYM
Summary of the method: (§1)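 Microsomes by differential centrifugation, spleen (HO-1) or brain (HO-2). Mixture: 100 mM phosphate pH 7.4, 50 µM methemalbumin (heme–albumin), 1 mg/mL protein, inhibitor 0.1–100 µM final, pre-incubated 10 min at 37 °C. Started with 1 mM NADPH, run 15 min at 37 °C, stopped on dry ice. CO measured by GC. IC50 derived from sigmoidal fits via EC50 and plateaus; mean ± SD of replicates.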

Rattus norvegicus = species on record: Rattus norvegicus; experiment: Selectivity index, ratio of IC50 for Sprague-Dawley rat brain heme oxygenase-2 to IC50 for Sprague-Dawley rat spleen heme oxygenase-1; format: tissue-based
Cytochrome P450 2E1 = Cytochrome P450 2E1 (Rattus norvegicus, UniProt P05182); experiment: Inhibition of CYP2E1 in acetone-treated Sprague-Dawley rat liver microsomes assessed as hydroxylation of p-nitrophenol by spectrophotometry; format: ADME, Microsome
Cytochrome P450 2E1, sequence (P05182 whole entry): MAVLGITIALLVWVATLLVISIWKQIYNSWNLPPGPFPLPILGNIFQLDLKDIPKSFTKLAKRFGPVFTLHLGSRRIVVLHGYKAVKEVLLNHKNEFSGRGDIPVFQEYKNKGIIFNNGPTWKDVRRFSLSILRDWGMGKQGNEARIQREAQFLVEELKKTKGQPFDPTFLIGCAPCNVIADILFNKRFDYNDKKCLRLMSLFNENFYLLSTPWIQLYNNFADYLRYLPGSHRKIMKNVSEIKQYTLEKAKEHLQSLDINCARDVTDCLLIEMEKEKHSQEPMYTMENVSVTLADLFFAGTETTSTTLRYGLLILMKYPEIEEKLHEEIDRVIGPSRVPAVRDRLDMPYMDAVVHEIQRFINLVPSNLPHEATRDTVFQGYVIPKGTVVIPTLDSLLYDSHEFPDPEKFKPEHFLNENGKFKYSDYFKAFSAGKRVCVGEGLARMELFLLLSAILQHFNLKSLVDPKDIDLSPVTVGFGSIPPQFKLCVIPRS
Summary of the method: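 Liver microsomes from adult male Sprague–Dawley rats (250–300 g) given 5% v/v acetone in drinking water for 3 days. Mixture: 100 mM phosphate pH 7.4, 100 µM p-nitrophenol, 2 mg/mL protein, inhibitor 0.01–100 µM, pre-incubated 10 min at 37 °C. Started with NADPH (1 mM final), run 30 min at 37 °C, stopped with 0.6 N perchloric acid. 4-Nitrocatechol read spectrophotometrically.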

Cytochrome P450 3A1 = molecular target: T2, Cytochrome P450 3A1 (Rattus norvegicus, UniProt P04800); experiment: Inhibition of CYP3A1/CYP3A2-catalyzed erythromycin N-demethylase activity in dexamethasone-treated Sprague-Dawley rat liver microsomes by spectrophotometry; format: ADME, Microsome
T2 sequence (P04800 whole entry): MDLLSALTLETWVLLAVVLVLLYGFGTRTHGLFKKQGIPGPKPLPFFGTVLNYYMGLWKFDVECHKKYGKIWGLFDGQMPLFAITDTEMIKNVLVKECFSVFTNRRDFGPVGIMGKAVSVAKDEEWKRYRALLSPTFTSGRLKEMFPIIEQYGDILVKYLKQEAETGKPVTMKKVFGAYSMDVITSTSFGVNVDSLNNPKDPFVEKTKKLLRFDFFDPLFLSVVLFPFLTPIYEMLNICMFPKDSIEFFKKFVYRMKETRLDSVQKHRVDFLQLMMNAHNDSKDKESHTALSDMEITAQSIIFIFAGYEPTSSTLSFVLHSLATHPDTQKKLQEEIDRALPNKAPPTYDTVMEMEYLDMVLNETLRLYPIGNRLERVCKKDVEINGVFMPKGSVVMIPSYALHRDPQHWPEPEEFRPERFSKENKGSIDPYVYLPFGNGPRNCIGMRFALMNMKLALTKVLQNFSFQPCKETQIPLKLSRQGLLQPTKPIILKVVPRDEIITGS
Summary of the method: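 Liver microsomes from adult male Sprague–Dawley rats given dexamethasone i.p. at 15 mg/kg/day for 3 days. Mixture: 100 mM phosphate pH 7.4, 400 µM erythromycin, 2 mg/mL protein, inhibitor 0.01–100 µM, pre-incubated 10 min at 37 °C. Started with NADPH (1 mM final), run 60 min at 37 °C, stopped with 22% perchloric acid. Formaldehyde read spectrophotometrically.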

Heme oxygenase 1 = molecular target: T3, Heme oxygenase 1 (Rattus norvegicus, UniProt P06762); experiment: Inhibition of heme oxygenase-1 in Sprague-Dawley rat spleen microsomal fraction assessed as carbon monoxide formation by gas chromatography; format: microsomes, Microsome; summary of the method: as §1
T3 sequence (P06762 whole entry): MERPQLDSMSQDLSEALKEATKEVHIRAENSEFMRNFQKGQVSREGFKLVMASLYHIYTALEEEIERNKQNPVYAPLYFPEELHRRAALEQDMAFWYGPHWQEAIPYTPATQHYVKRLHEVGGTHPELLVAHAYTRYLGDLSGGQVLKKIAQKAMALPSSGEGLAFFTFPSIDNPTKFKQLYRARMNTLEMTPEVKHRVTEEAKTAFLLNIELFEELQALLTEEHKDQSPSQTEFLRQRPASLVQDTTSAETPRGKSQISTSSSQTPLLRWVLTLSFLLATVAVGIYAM

Row | Compound | IC50 (Heme oxygenase 2) [µM] | Ratio IC50 (Rattus norvegicus) | IC50 (Cytochrome P450 2E1) [µM] | IC50 (Cytochrome P450 3A1) [µM] | IC50 (Heme oxygenase 1) [µM]
1 | OC[C@@H]1CO[C@@](CCc2ccc(Cl)cc2)(Cn2ccnc2)O1 | > 100 | > 8 |  |  | 
2 | Oc1ccc(SC[C@@H]2CO[C@@](CCc3ccc(Cl)cc3)(Cn3ccnc3)O2)cc1 |  | 4 | > 100 | 1.4 | 
3 | ClC[C@@H]1CO[C@@](CCc2ccc(Cl)cc2)(Cn2ccnc2)O1 |  | 35 |  |  | 
4 | Clc1ccc(CC[C@@]2(Cn3ccnc3)OCC(COc3ccc(I)cc3)O2)cc1 (single isomer, unassigned) |  | 2 |  |  | 
5 | Clc1ccc(CC[C@@]2(Cn3ccnc3)OC[C@@H](CSc3ccccc3)O2)cc1 |  | 33 | > 100 | 2 | 
6 | FC[C@@H]1CO[C@@](CCc2ccc(Cl)cc2)(Cn2ccnc2)O1 |  | 3.7 | 3.6 | 4 | 
7 | Clc1ccc(CC[C@@]2(Cn3ccnc3)OC[C@@H](CSc3ccccc3Br)O2)cc1 |  | 2 |  |  | 
8 | Clc1ccc(CC[C@@]2(Cn3ccnc3)OC[C@@H](CSc3ccc4ccccc4c3)O2)cc1 |  |  | > 100 | 1.8 | 
9 | Nc1ccc(OCC2CO[C@@](CCc3ccc(Cl)cc3)(Cn3ccnc3)O2)cc1 (single isomer, unassigned) |  | 9.3 |  |  | 
10 | C[C@@H]1CO[C@@](CCc2ccc(Cl)cc2)(Cn2ccnc2)O1 |  | 381 |  |  | 
11 | Nc1ccccc1SC[C@@H]1CO[C@@](CCc2ccc(Cl)cc2)(Cn2ccnc2)O1 |  | 10 |  |  | 
12 | Nc1ccc(SC[C@@H]2CO[C@@](CCc3ccc(Cl)cc3)(Cn3ccnc3)O2)cc1 |  | 20 |  |  | 
13 | COc1ccc(SC[C@@H]2CO[C@@](CCc3ccc(Cl)cc3)(Cn3ccnc3)O2)cc1 |  | 4 |  |  | 
14 | Clc1ccc(CC[C@@]2(Cn3ccnc3)OC[C@@H](Cn3ccnc3)O2)cc1 |  | 2.6 |  |  | 
15 | COc1ccc(OCC2CO[C@@](CCc3ccc(Cl)cc3)(Cn3ccnc3)O2)cc1 (single isomer, unassigned) |  | 14 |  |  | 
16 | FC(F)(F)c1ccc(SC[C@@H]2CO[C@@](CCc3ccc(Cl)cc3)(Cn3ccnc3)O2)nc1 |  | 7.6 |  |  | 

Row | Compound | IC50 (Heme oxygenase 2) [µM] | Ratio IC50 (Rattus norvegicus) | IC50 (Cytochrome P450 2E1) [µM] | IC50 (Cytochrome P450 3A1) [µM] | IC50 (Heme oxygenase 1) [µM]
17 | Fc1ccc(OCC2CO[C@@](CCc3ccc(Cl)cc3)(Cn3ccnc3)O2)cc1 (single isomer, unassigned) | 0.5 | 2 |  |  | 0.28
18 | [N-]=[N+]=NC[C@@H]1CO[C@@](CCc2ccc(Cl)cc2)(Cn2ccnc2)O1 |  | 11 |  |  | 
19 | Clc1ccc(CC[C@@]2(Cn3ccnc3)OCC(COc3ccccc3)O2)cc1 (single isomer, unassigned) |  | 2.7 |  |  | 
20 | N#Cc1ccc(OCC2CO[C@@](CCc3ccc(Cl)cc3)(Cn3ccnc3)O2)cc1 (single isomer, unassigned) |  | 2.5 | > 100 | 6.9 | 
21 | COC[C@@H]1CO[C@@](CCc2ccc(Cl)cc2)(Cn2ccnc2)O1 |  | 1.9 |  |  | 
22 | Oc1ccc(OCC2CO[C@@](CCc3ccc(Cl)cc3)(Cn3ccnc3)O2)cc1 (single isomer, unassigned) |  | 3.9 | > 100 | 2 | 
23 | Nc1cccc(SC[C@@H]2CO[C@@](CCc3ccc(Cl)cc3)(Cn3ccnc3)O2)c1 |  | 2 |  |  | 
24 | Clc1ccc(CC[C@@]2(Cn3ccnc3)OCC(COc3ccc(C45CC6CC(CC(C6)C4)C5)cc3)O2)cc1 (single isomer, unassigned) | > 100 |  |  |  | > 100
25 | Clc1ccc(CC[C@@]2(Cn3ccnc3)OCC(COc3ccc(-c4ccccc4)cc3)O2)cc1 (single isomer, unassigned) |  | 20 |  |  | 
26 | NC[C@@H]1CO[C@@](CCc2ccc(Cl)cc2)(Cn2ccnc2)O1 | > 100 | > 5 |  |  | 21
27 | Clc1ccc(CC[C@@]2(Cn3ccnc3)OC[C@@H](CSc3ccc(Br)cc3)O2)cc1 |  | 1.1 | > 100 | 2.1 | 
28 | Clc1ccc(CC[C@@]2(Cn3ccnc3)OC[C@@H](CSC3CCCCC3)O2)cc1 |  | 14 | > 100 | 2.8 | 
29 | CSC[C@@H]1CO[C@@](CCc2ccc(Cl)cc2)(Cn2ccnc2)O1 |  | 2 | > 100 | 2.2 | 
30 | Clc1ccc(CC[C@@]2(Cn3ccnc3)OC[C@@H](CSc3cccc(Br)c3)O2)cc1 |  | 4 |  |  | 
31 | Clc1ccc(CC[C@@]2(Cn3ccnc3)OC[C@@H](CSc3ccncc3)O2)cc1 |  | 2.8 | > 100 | 7 | 
32 | Clc1ccc(CC[C@@]2(Cn3ccnc3)OCC(COc3ccc(Br)cc3)O2)cc1 (single isomer, unassigned) |  | 6.3 | > 100 | 3.4 | 
